Assay results of several laboratories.
Protocols differ between the studies behind these lines.
Target: Ephrin type-A receptor 5 (EPHA5, Homo sapiens, UniProt P54756)

Compound	effect on	mode	method	tested at	quantity	result
CC(C)(C)c1cc(C=C(C#N)C#N)cc(Br)c1O	enzyme activity	inhibitor	–	0.5 µM	remaining activity	106%
COc1ncccc1-c1cnn2ccc(N3CCN(C(=O)OC(C)C)CC3)nc12	binding	–	competition with immobilised ligand	1 µM	remaining binding	100%
Cc1nn(C)cc1-c1nc2c(N3CCN(Cc4ccc(Cl)cc4)CC3)c(Cl)cnc2[nH]1	binding	–	competition with immobilised ligand	1 µM	remaining binding	100%
Cn1cncc1[C@@](O)(COc1ccc(C#N)cc1-c1ccc(OC(F)(F)F)cc1)c1ccc(C#N)cc1	cell-free assay	–	competition with immobilised ligand	1 µM	remaining binding	67%
Cn1cc(-c2cc(F)cc(N3CCn4c(cc5c4CCCC5)C3=O)c2CO)cc(Nc2ccc(N3CCN(C4COC4)CC3)cn2)c1=O	enzyme activity	inhibitor	–	0.1 µM	inhibition	11%
C#Cc1n[nH]c2c(-c3cn([C@@H](C)c4ccccc4)c(=O)[nH]c3=O)cc(F)cc12	enzyme activity	inhibitor	–	0.1 µM	inhibition	5.4%
Cn1cc(-c2cccc(N3CCc4c(sc5c4CC(C)(C)C5)C3=O)c2CO)cc(Nc2ccncn2)c1=O	enzyme activity	inhibitor	–	1 µM	inhibition	1%
COc1cc(Nc2ncc(F)c(Nc3ccc4c(n3)NC(=O)C(C)(C)O4)n2)cc(OC)c1OC	binding	–	competition with immobilised ligand	10 µM	inhibition	64%
O=c1[nH]c2ccccc2n1C1CCN(Cc2ccc(-c3[nH]c4cc5ncnc5cc4nc3-c3ccccc3)cc2)CC1	cell-free assay	–	–	0.5 µM	remaining signal	102%
C#Cc1n[nH]c2c(-c3cn([C@@H](C)c4ccccn4)c(=O)[nH]c3=O)cc(F)cc12	enzyme activity	inhibitor	–	0.1 µM	inhibition	8.9%
